The record followed here is ChEMBL document CHEMBL1129688, “ATP-citrate lyase as a target for hypolipidemic intervention. Design and synthesis of 2-substituted butanedioic acids as novel, potent inhibitors of the enzyme” (J Med Chem, 1996).

pKi: −log10 of the molar value.

One experiment concerns the target T1, ATP-citrate synthase (Rattus norvegicus, UniProt P16638).
T1 sequence (P16638 whole entry): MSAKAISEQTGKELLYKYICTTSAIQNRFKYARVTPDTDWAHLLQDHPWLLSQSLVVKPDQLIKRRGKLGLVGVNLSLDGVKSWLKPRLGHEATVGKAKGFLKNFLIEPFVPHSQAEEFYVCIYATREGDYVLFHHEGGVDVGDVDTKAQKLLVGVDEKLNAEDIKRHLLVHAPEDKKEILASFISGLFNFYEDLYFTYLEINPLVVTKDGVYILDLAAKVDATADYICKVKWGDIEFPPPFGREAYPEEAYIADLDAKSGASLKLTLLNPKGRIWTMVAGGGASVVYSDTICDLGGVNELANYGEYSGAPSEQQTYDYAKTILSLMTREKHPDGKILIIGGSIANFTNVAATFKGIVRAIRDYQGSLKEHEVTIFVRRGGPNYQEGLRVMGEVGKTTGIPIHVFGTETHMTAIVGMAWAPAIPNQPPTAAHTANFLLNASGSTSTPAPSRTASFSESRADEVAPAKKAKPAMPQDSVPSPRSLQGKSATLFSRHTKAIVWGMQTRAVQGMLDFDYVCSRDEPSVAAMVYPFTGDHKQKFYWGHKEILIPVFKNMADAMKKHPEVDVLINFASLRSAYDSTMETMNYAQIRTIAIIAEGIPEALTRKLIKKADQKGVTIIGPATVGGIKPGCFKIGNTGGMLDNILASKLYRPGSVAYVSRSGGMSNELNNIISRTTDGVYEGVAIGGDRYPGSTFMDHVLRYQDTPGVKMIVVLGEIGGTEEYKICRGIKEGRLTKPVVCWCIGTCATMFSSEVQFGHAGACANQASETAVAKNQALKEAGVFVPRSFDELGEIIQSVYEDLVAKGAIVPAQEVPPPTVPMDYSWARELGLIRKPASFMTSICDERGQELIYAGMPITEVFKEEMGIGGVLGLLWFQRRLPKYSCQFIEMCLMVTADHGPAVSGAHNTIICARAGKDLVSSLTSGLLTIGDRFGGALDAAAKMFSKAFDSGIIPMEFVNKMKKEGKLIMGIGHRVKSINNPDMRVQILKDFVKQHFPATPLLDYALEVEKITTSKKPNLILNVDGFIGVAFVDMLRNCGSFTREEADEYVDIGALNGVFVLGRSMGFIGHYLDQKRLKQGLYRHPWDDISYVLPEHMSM
The experiment is described as follows: Inhibition of recombinant ATP-Citrate Lyase activity as […] dehydrogenase catalyzed reduction of oxaloacetate by NADH. Conditions: in the assay text read “purified rat ATP-Citrate Lyase” for “recombinant ATP-Citrate Lyase”. The method in brief:
(§1)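 Purified rat ACL or recombinant human ACL was assayed by coupling oxaloacetate formation to malate dehydrogenase reduction with NADH. Buffer: Tris 100 mM pH 8.0, MgCl2 10 mM, KCl 10 mM, DTT 10 mM, plus ATP and NADH. CoA was 200 μM, and citrate was added to 100 μM (its Km) to start the reaction. A340 decrease was followed over 20 min. Ki came from fitting v = Vmax/(2 + [I]/Ki), assuming citrate-competitive inhibition.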
The pKi is the Ki on a negative log10 scale, so that one unit is a factor of ten. Regarding `O=C(O)CC(O)(CSCCCCCCc1ccc2ccccc2c1)C(=O)O` (stereo unspecified), the pKi is 4.03.
Take `O=C(O)CC(O)(CSCCc1ccc(Cl)cc1Cl)C(=O)O` (stereo unspecified): the pKi was 3.32.
On the same count and under the same terms, to `O=C(O)CC(O)(CSCCCCCCc1cccc2ccccc12)C(=O)O` (stereo unspecified) belongs 4.20; to `O=C(O)CC(O)(CSCCCCCCc1ccccc1Cc1ccccc1)C(=O)O` (stereo unspecified), 4.03.
For the molecule `O=C(O)CC(O)(CSCCCCCCc1c(Cl)cc(Cl)cc1-c1ccccc1)C(=O)O` (stereo unspecified), the pKi is 5.00.

Another experiment addresses T1, ATP-citrate synthase. Description: Inhibitory activity against rat ATP-citrate lyase activity by the […] dehydrogenase catalyzed reduction of oxaloacetate by NADH.
Settings: not given
The method in brief:
as §1
Regarding `O=C(O)CC(O)(CSCCCCCCc1cccc(Cl)c1)C(=O)O` (stereo unspecified), the pKi was 3.82.
Still for that read-out and setting: to `O=C(O)CC(O)(CSCCCCNS(=O)(=O)c1ccc(Cl)cc1Cl)C(=O)O` (stereo unspecified) belongs 3.76; to `O=C(O)CC(O)(CSCc1ccc(Cl)cc1Cl)C(=O)O` (stereo unspecified), 3.39; to `O=C(O)CC(O)(CSCCCCCc1ccccc1-c1ccccc1)C(=O)O` (stereo unspecified), 4.68.
For the molecule `O=C(O)CC(O)(CCCCCCCCc1ccc(Cl)cc1Cl)C(=O)O` (stereo unspecified), the pKi is 5.54.
On to `NS(=O)(=O)c1ccc(CCCCCCSCC(O)(CC(=O)O)C(=O)O)cc1` (stereo unspecified), for which the pKi was 3.30.
The same measure, in the same setting: to `O=C(O)CC(O)(CSCCCCCCCCCc1ccc(Cl)cc1Cl)C(=O)O` (stereo unspecified) belongs 3.52.
The same measure, in the same setting: to `O=C(O)CC(O)(CSCCCCCC(=O)c1ccc(Cl)cc1Cl)C(=O)O` (stereo unspecified) belongs 3.89.
For `O=C(O)CC(O)(CSCCCCCCc1c(Cl)cccc1Cl)C(=O)O` (stereo unspecified), the negative-log Ki (pKi) is 4.12.
For `O=C(O)CC(O)(CSCCCCCCc1ccc(C(=O)O)cc1)C(=O)O` (stereo unspecified), the negative-log Ki (pKi) was 3.38.
On to `O=C(O)CC(O)(CSCCCCCc1ccccc1)C(=O)O` (stereo unspecified), for which the negative-log Ki (pKi) is 3.31.
On the same count and under the same terms, to `O=C(O)CC(O)(CSCCCCCCc1ccccc1-c1ccccc1)C(=O)O` (stereo unspecified) belongs 4.74; to `O=C(O)CC(CSCCCCCCc1ccc(Cl)cc1Cl)C(=O)O` (stereo unspecified), 5.59; to `O=C(O)CC(O)(CSCCCCCCc1ccc(Br)cc1)C(=O)O` (stereo unspecified), 4.51.
Take `O=C(O)CC(O)(CSCCCCCCCc1ccc(Cl)cc1Cl)C(=O)O` (stereo unspecified): the pKi is 5.14.
In turn, `O=C(O)CC(O)(CSCCCC/C=C/c1ccc(Cl)cc1Cl)C(=O)O` (stereo unspecified) gave a pKi of 4.48.
On the same count and under the same terms, to `O=C(O)CC(O)(CSCCCCCOc1ccc(Cl)cc1Cl)C(=O)O` (stereo unspecified) belongs 4.17; to `O=C(O)CC(O)(CSCCCCCCc1ccc(-c2ccccc2)cc1)C(=O)O` (stereo unspecified), 4.42; to `O=C(O)CC(O)(CSCCCCCc1ccc(-c2ccccc2)cc1)C(=O)O` (stereo unspecified), 3.65.
Still for that read-out and setting: to `O=C(O)CC(O)(CSCCCCCCc1ccc(O)cc1)C(=O)O` (stereo unspecified) belongs 3.38; to `O=C(O)CC(O)(CC(=O)CCCCCc1ccc(Cl)cc1Cl)C(=O)O` (stereo unspecified), 4.60.
The same measure, in the same setting: to `O=C(O)CC(O)(CSCCCCCSc1ccc(Cl)cc1Cl)C(=O)O` (stereo unspecified) belongs 5.00; to `O=C(O)CC(O)(CSCCCCCCc1ccc(Cl)c(Cl)c1)C(=O)O` (stereo unspecified), 3.96.
Consider `O=C(O)CC(O)(CCCCCCCc1ccc(Cl)cc1Cl)C(=O)O` (stereo unspecified), for which the pKi was 4.98.
The same measure, in the same setting: to `O=C(O)CC(O)CSCCCCCCc1ccc(Cl)cc1Cl` (stereo unspecified) belongs 4.06.
As to `O=C(O)CC(CSCCCCC[S+]([O-])c1ccc(Cl)cc1Cl)C(=O)O` (stereo unspecified), the pKi is 3.88.
`O=C(O)CC(O)(CCSCCCCCc1ccc(Cl)cc1Cl)C(=O)O` (stereo unspecified): the pKi is 5.54.
The same measure, in the same setting: to `O=C(O)CC(O)(CSCCCCCCc1cccc(Cl)c1Cl)C(=O)O` (stereo unspecified) belongs 5.14; to `CN(CCCCSCC(O)(CC(=O)O)C(=O)O)S(=O)(=O)c1ccc(Cl)cc1Cl` (stereo unspecified), 3.75.
Regarding `O=C(O)CCCSCCCCCCc1ccc(Cl)cc1Cl`, the negative-log Ki (pKi) is 4.60.
`O=C(O)CC(O)(CSCCCCCCc1ccccc1Cl)C(=O)O` (stereo unspecified) had a pKi of 4.16.
Same read-out and setting: to `O=C(O)CC(O)(CSCCCCCNc1ccc(Cl)cc1Cl)C(=O)O` (stereo unspecified) belongs 4.92; to `O=C(O)CC(O)(CSCCCCCCc1ccc(F)cc1)C(=O)O` (stereo unspecified), 3.92; to `O=C(O)CC(O)(CSCCCC/C=C\c1ccc(Cl)cc1Cl)C(=O)O` (stereo unspecified), 5.13.
Regarding `O=C(O)CC(O)(CSCCCCCS(=O)(=O)c1ccc(Cl)cc1Cl)C(=O)O` (stereo unspecified), the pKi is 4.19.
With `O=C(O)CC(O)(CSCCCCCCc1ccc(Cl)cc1)C(=O)O` (stereo unspecified), the pKi was 4.15.
